# An excerpt weighted towards active compounds, which were near 1.7% of everything screened.
# CHO-K1 Ca antag: counter-screen for M1 antagonists: effect in parental CHO-K1 cells. ATP-induced calcium, Fluo-8 fluorescence. inhibition, % at 3 µM. hit rate 0.6% among 360,000. AID 602250;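 active = inhibition above a per-plate cutoff, the plate's mean sample inhibition plus 3 SD, cut at about 24% in these data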;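 also: 0% = DMSO plus EC80 ATP and 100% = DMSO alone without ATP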
# CHRM5 agonist: CHRM5 agonism in calcium assay; activation, % at 3 µM; hit rate 0.19% among 360,000; CHO-K1 hM5 cells, Fluo-8 calcium fluorescence; 0% DMSO wells, 100% maximal acetylcholine response;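 active = activation above the run's mean over test compounds plus 3 SD, cut at about 23% in these data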;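 also: signal is peak over basal fluorescence ratio across the kinetic read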
# Target sequence (P08912 whole entry, looked up): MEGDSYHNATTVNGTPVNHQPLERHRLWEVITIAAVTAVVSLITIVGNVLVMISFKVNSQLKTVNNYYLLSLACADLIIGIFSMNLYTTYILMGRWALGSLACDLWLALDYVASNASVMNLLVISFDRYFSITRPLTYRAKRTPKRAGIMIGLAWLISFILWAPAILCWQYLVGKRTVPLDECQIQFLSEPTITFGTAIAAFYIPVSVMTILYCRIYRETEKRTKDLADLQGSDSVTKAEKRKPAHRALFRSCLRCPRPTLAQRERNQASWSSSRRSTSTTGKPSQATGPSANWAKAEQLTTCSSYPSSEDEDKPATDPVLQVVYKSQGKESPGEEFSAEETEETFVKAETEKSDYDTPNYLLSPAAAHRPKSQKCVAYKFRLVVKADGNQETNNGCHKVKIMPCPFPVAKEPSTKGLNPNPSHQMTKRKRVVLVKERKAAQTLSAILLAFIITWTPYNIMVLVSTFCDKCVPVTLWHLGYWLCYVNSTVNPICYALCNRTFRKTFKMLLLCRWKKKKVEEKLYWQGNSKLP
# M5 PAM: positive allosteric modulators of human muscarinic M5 receptor; hit rate 0.3% among 360,000; AID 624038; activation, % at 3 µM; CHO-K1 hM5, Fluo-8 calcium, ACh EC20 PAM; 0% = ACh EC20, 100% = ACh EC100; P08912;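 active = activation above the run cutoff, the mean activation of all test compounds plus 3 SD, cut at about 18% in these data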
#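 Replicates: One well per compound, no replicates | System: Human M5 receptor in CHO-K1 cells | Benchmarks: Low control EC20 acetylcholine (0%), high control EC100 acetylcholine (100%) | Probe or stimulus: Acetylcholine, EC20 level | Times: Fluo-8 loading 80 min at 37 °C plus 30 min room temperature | Signal: Intracellular calcium via Fluo-8 fluorescence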
# CHO-K1 Ca ag: M1 agonist counterscreen hit in parental CHO-K1 cells. hit rate 0.48% among 360,000. activation, % at 3 µM. AID 602248. Fluo-8 calcium fluorescence; scaled to maximal ATP response, vehicle zero; in the data active = activation above about 15%;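 also: untransfected CHO-K1 host cells lacking M1 receptor as counterscreen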
# CHO-K1 Ca PAM: counter-screen for M1 PAMs: effect in parental CHO-K1 cells; hit rate 0.02% among 360,000; activation, % at 3 µM; ATP EC20, Fluo-8 calcium fluorescence; 0% at ATP EC20, 100% at ATP max;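 active = activation above the run cutoff, the mean activation of all test compounds plus 3 SD, cut at about 40% in these data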;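 also: peak over basal fluorescence ratio in a 140 s read after ATP addition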
# M5 antag: antagonists of human muscarinic M5 receptor (CHRM5) | P08912 | hit rate 0.59% among 360,000 | inhibition, % at 3 µM | CHO-hM5 cells, Fluo-8 calcium fluorescence, ACh EC80;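 active = inhibition above a per-plate cutoff, the mean of that plate's test compounds plus 3 SD, cut at about 27% in these data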;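 also: 0% = acetylcholine EC80 with DMSO and 100% = DMSO without agonist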
# Active calls of the source: *.
SMILES,CHO-K1 Ca antag,CHRM5 agonist,M5 PAM,CHO-K1 Ca ag,CHO-K1 Ca PAM,M5 antag
Cc1ccc(OCC(=O)Nc2ccc(S(=O)(=O)N3CCN(C)CC3)cc2)cc1,1,1,4,11,18,-5
COc1ccc(CCNC(=O)c2sc3ccccc3c2Cl)cc1OC,1,-5,-2,3,14,-3
CC(C)NS(=O)(=O)c1ccc(CCC(=O)N2CCCC2)cc1,24*,1,8,-1,-16,-27
Nc1nonc1-n1nnc(C(=O)N/N=C/c2cccnc2)c1CSc1ccc(Cl)cc1,-4,-1,-8,16*,14,15
Cn1nc(C(F)(F)F)c(-c2ccc(F)cc2)c1NC(=O)Nc1ccc(F)cc1,21,-2,-23,11,0,33*
COc1ccc(C(=O)N/C(=C\c2ccccc2)C(=O)NCCCn2ccnc2)cc1,-1,-4,-1,0,-14,7
O=C(/C=C/c1ccco1)N/C(=C\c1ccco1)C(=O)NCCc1nc2ccccc2[nH]1,-8,-2,-4,1,22,7
COc1ccc(CCn2nnnc2C(CC(C)C)N2CCN(c3ncccn3)CC2)cc1OC (stereo unspecified),37*,-4,0,-1,-12,-8
COc1cccc(S(=O)(=O)Nc2ccc(C(=O)Nc3ccncc3)cc2)c1,-5,-3,-4,2,12,4
Cc1cc(O)ccc1-c1cc(C(=O)NCc2ccc(F)cc2)[nH]n1,-11,33*,-3,8,-3,-12
CSc1ccc(CN(C)C(=O)CSCC(=O)Nc2ccc(C)cc2)cc1,-10,-1,0,1,-15,1
O=C(Nc1ccccc1)Nc1nnc([C@H]2C[C@H](O)[C@@H](CO)O2)s1,26*,0,-2,0,4,-3
O=C(NNc1c2ccccc2nc2ccccc12)c1ccc(O)cc1O,-1,-2,-14,4,0,13
C/C(N)=C(/C#N)C(=O)COc1ncnc2ccccc12,-11,-4,7,0,9,-6
CC(C)(C)N(Cc1ccccc1)C(=O)COC(=O)C1CCCCC1,-18,-2,5,-1,19,16
Cc1ccc(SCC(=O)Nc2ccc(S(=O)(=O)Nc3nccs3)cc2)cc1,3,0,4,0,12,5
COc1ccc(CNCc2ccco2)cc1OCc1ccccc1,10,-5,-2,2,-11,4
CCCOc1ccc(C2=NNC(=O)CC2)cc1,10,-2,3,0,-4,-4
Cc1cc(S(=O)(=O)NCc2ccccc2)ccc1OCC(=O)NCc1ccccn1,-9,-3,-9,4,8,30*
COC(=O)c1cc2c(ccn2-c2ccc(F)cc2)n1Cc1ccc(OC(C)=O)cc1,-7,7,6,21*,29,1
O=c1cc(-c2ccc(O)c(O)c2)oc2cc(O)cc(O)c12,-15,3,6,1,11,11
CC(=O)N1CCN(CC(=O)Nc2cccc(S(=O)(=O)N3CCCCC3)c2)CC1,-5,4,10,1,-10,-9
C=CC[C@@H](CC(=O)N[C@H](CO)Cc1ccccc1)C(=O)NCCOC(=O)[C@@H](CC=C)Cc1ccc(F)cc1,5,8,-11,6,-4,7
O=C(Nc1ccccc1)c1[nH]ncc1[N+](=O)[O-],-4,-6,16,1,16,-10
COc1cc2c(cc1OC)CN(c1nc(CN3CCCCC3)nc3sc4c(c13)CCCC4)CC2,-3,-3,-2,20*,25,2
SMILES,CHO-K1 Ca antag,CHRM5 agonist,M5 PAM,CHO-K1 Ca ag,CHO-K1 Ca PAM,M5 antag
Cc1ccc(S(=O)(=O)N(C)C[C@@H]2OCCCC[C@H](C)Oc3ccc(NC(=O)Nc4ccc(F)cc4)cc3C(=O)N([C@H](C)CO)C[C@H]2C)cc1,26*,-1,3,-1,-8,-4
Cc1nc(NC(=O)c2c(-c3ccccc3)noc2C)sc1C(=O)N(C)C,-4,-5,2,1,0,-4
COc1ccccc1C(NC(=O)C1CCCCC1)c1c(O)ccc2ccccc12 (stereo unspecified),3,-3,1,20*,16,-5
COc1cc(/C=C2\SC(N)=NC2=O)cc(Br)c1O,-3,24*,-10,7,6,-7
CCOC(=O)N1CCN(CCC(=O)Nc2ccc(Br)c(C)c2)CC1,-5,2,-6,5,-6,1
CCOc1ccccc1N1CCN(S(=O)(=O)c2cc(C)ccc2OC)CC1,-4,-1,-15,3,16,7
CC1CN(Cc2nc3c(c(=O)n(C)c(=O)n3C)n2CCN2CCOCC2)CC(C)O1 (stereo unspecified),-4,0,-5,0,-2,4
Cc1cc(=S)cc(C)n1CCCO,29*,2,-1,0,-4,-1
CC(=O)c1c(C)[nH]c(C(=O)Nc2cccc(C(F)(F)F)c2)c1C,4,7,-13,18*,-11,29*
CCCCCC[N+](C)(C)CC/C=C1/c2ccccc2Sc2ccc(Cl)cc21,2,-18,-33,0,-3,99*
COC(=O)c1ccc(C2C(C(=O)Nc3ccc(C)cc3C)=C(C)Nc3ncnn32)cc1 (stereo unspecified),24*,-1,-5,0,-7,4
S=C(Nc1cc(Cl)cc(Cl)c1)N1CCN(c2ccccn2)CC1,3,-5,-8,0,-5,18
S=C(Nc1cc(Cl)cc(Cl)c1)NC1CCN(Cc2ccccc2)CC1,25*,12,-14,17*,-6,28*
O=S(=O)(c1cccc2cccnc12)N1CCCCC1,3,-3,4,0,-13,4
CCOC(=O)C1CCN(S(=O)(=O)c2ccc3c(c2)CCN3C(C)=O)CC1,-7,-3,-13,9,-11,32*
C/C(=N\NC(=O)COc1ccc([N+](=O)[O-])cc1)C(C)(C)C,-13,1,-4,0,17,-3
CC(C)(C)c1ccc(S(=O)(=O)NNC(=O)C2CCN(Cc3cccc(F)c3)CC2)cc1,-5,1,-2,23*,25,12
COc1ccc(CNCCC(c2ccccc2)c2ccc3c(c2)OCO3)cc1 (stereo unspecified),-6,11,-14,28*,4,18
O=C1COc2ccc(C(=O)CSc3nnc(NCc4ccccc4)s3)cc2N1,4,4,-7,17*,6,8
Cc1ccc(NC(=O)c2ccccc2NS(=O)(=O)c2ccc(Cl)s2)cc1,25*,1,-12,10,5,15
COC(=O)C(/C=N/OCc1ccc([N+](=O)[O-])cc1)NC(=O)c1cccc(Cl)c1 (stereo unspecified),-2,34*,-10,14,7,-1
CC(NC(=O)Nc1ccc([N+](=O)[O-])cc1)C(c1cccs1)N1CCCC1 (stereo unspecified),12,10,0,25*,2,3
CCN(CC)CCN(Cc1cc2cc(C)ccc2[nH]c1=O)C(=S)Nc1ccccc1,-18,52*,-16,0,17,46*

# Screening data deposited in PubChem by The Scripps Research Institute Molecular Screening Center.
